Data taken from ChEMBL document CHEMBL5620402, “Development of submicromolar 17β-HSD10 inhibitors and their in vitro and in vivo evaluation” (Eur J Med Chem, 2023).

Key:
[1] = molecular target: T1, 3-hydroxyacyl-CoA dehydrogenase type-2 (Homo sapiens, UniProt Q99714); experiment: Inhibition of human recombinant 17beta-HSD10 expressed in bacterial expression system assessed as decrease in NADH using acetoacetyl-CoA as substrate
T1 sequence (Q99714 whole entry): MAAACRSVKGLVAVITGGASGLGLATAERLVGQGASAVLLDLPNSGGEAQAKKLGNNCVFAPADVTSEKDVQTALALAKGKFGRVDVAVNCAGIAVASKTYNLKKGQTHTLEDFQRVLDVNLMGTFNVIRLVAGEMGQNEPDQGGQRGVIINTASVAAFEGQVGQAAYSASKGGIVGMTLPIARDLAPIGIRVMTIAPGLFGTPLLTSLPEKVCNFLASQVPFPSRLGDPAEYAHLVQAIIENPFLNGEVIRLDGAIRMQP
In short: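 Recombinant 17β-HSD10 from E. coli BL21(DE3), 0.15 μg, was mixed with 320 μmol/L NADH in 10 mM Tris-HCl pH 7.4 buffer (150 mM NaCl, 1 mM DTT, 0.001% Tween 20, 0.01% BSA). It was preincubated 5 min at 37 °C with inhibitor, then 320 μmol/L acetoacetyl-CoA was added. A340 was followed for 5 min. IC50 came from non-linear regression of ≥3 independent runs in triplicate; Ki was calculated from IC50 per Cer et al.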

[2] = PBS buffer - Octanol distribution coefficient, logD of the compound at pH 7.4 by UHPLC-DAD-MS analysis; assay type: physicochemical
In short: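 Compound (0.25 mg) was put into 500 μL of a 1:1 water–octanol (logP) or PBS pH 7.4–octanol (logD) mixture. Samples were shaken 30 min and centrifuged 10 min at 10,000 rcf. Each phase was quantified by UHPLC-DAD-MS against calibration lines.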

[3] = Dissociation constant, pKa of compound using buffers of given pH (range from 3.0 to 11.5) by UV-VIS spectrophotometry; assay type: physicochemical
In short: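 Compound (10 μL of 1 mg/mL) was put into 490 μL of buffers spanning pH 3.0–11.5 in 0.5-unit steps. UV spectra were scanned at 200–400 nm and 20 °C. pKa was fitted from the sigmoidal absorbance of the dissociated form versus pH.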

[4] = Aqueous solubility, logS of the compound at pH 7.4 phosphate buffer by nephelometry assay; assay type: physicochemical
In short: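 Nephelometry of compound suspensions in phosphate buffer pH 7.4. Stock was 160 μg/mL, sonicated and auto-diluted over 0–160 μg/mL, with higher stocks (640 μg/mL, 2.54 mg/mL) used if needed. Wells were shaken 30 s and laser-scanned. Solubility was derived by segmental linear regression.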

[5] = molecular target: T2, 3-hydroxyacyl-CoA dehydrogenase type-2 (Homo sapiens) (UniProt Q99714); experiment: Inhibition of recombinant 17beta-HSD10 (unknown origin) expressed in Escherichia coli BL21 (DE3) assessed as residual activity at 10 uM using acetoacetyl-CoA as substrate by SAAC method relative to control
T2 sequence (whole entry): T1 sequence (Q99714 whole entry)
In short: (§1)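 Recombinant 17β-HSD10 from E. coli BL21(DE3), 0.15 μg, was mixed with 320 μmol/L NADH in Tris-HCl pH 7.4 assay buffer. It was preincubated 5 min at 37 °C with 1 or 10 μM inhibitor or vehicle, then 320 μmol/L acetoacetyl-CoA was added. A340 was followed for 5 min. Residual activity is % of control, triplicate mean ± SD, with t-test versus control.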

[6] = molecular target: T2, 3-hydroxyacyl-CoA dehydrogenase type-2 (Homo sapiens); experiment: Inhibition of recombinant 17beta-HSD10 (unknown origin) expressed in Escherichia coli BL21 (DE3) assessed as residual activity at 1 uM using acetoacetyl-CoA as substrate by SAAC method relative to control; in short: as §1
[7] = Partition coefficient between Water and Octanol, logP of the compound by UHPLC-DAD-MS analysis; details: pH 7.4

Structure (SMILES) | IC50 [1] [nM] | logD [2] | pKa [3] | logS0 [4] | Activity [5] [%] | Activity [6] [%] | logP [7]
COc1ccc2nc(NC(=O)Nc3ccc(O)c(Br)c3)sc2c1 | 1300 | – | – | – | – | – | –
CN(C)C(=O)c1ccc2nc(NC(=O)Nc3ccc(O)c(Cl)c3)sc2c1 | – | 2.95 | 9.51 | -4.81 | 31 | 70 | 2.94
Oc1ccc(CNCc2cc3ccccc3[nH]2)cc1Cl | – | 2.73 | 7.6 | -3.39 | 73.8 | – | 2.84
Oc1ccc(CNCc2nc3ccccc3o2)cc1Cl | – | 3.19 | 8.74 | -3.38 | 67.6 | – | 3.14
CN(C)c1ccc2nc(NC(=O)Nc3ccc(O)c(Cl)c3)sc2c1 | – | 4.08 | 4.61 | -4.08 | 27 | 62.7 | 4.09
CS(=O)(=O)c1ccc2nc(NC(=O)Nc3ccc(O)c(Cl)c3)sc2c1 | 900 | – | – | – | – | – | –
Oc1ccc(/N=C/c2nc3ccccc3s2)cc1Cl | – | 2.73 | 9.14 | -4.68 | 68.7 | – | 2.94
COc1ccc2nc(NCc3ccc(O)c(Cl)c3)sc2c1 | – | 4.17 | 8.4 | -4.73 | 33.2 | 74.4 | 4.19
COc1ccc2nc(/N=C/c3ccc(O)c(Cl)c3)sc2c1 | – | 3.95 | 11.6 | -4.73 | 76.6 | – | 3.79
CCOC(=O)c1ccc2nc(NC(=O)Nc3ccc(O)c(Cl)c3)sc2c1 | – | 4.64 | 9.26 | -4.81 | 58.6 | – | 4.58
Oc1ccc(CNCc2nc3ccccc3s2)cc1Cl | – | 4.04 | 8.79 | -3.99 | 54.1 | – | 4.03
COc1ccc2nc(NC(=O)Nc3ccc(O)c([N+](=O)[O-])c3)sc2c1 | – | 3.44 | 10.4 | -4.78 | 79.4 | – | 3.47
Oc1ccc(NCc2nc3ccccc3s2)cc1Cl | – | 3.88 | 9.07 | -4.69 | 72.1 | – | 3.77
